The record followed here is the EternaBench riboswitch data.

This data set has as its system MS2 coat protein. Kind of data set: apparent Kd, MS2 coat protein; higher = weaker binding; RNA-MaP array; FMN 200 µM where present. The procedure, abridged: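 Designs on Illumina sequencing-chip clusters, transcribed by stalled E. coli RNA polymerase, were exposed to SNAP-549-labelled MS2 coat protein in doubling steps from 0.7 or 1.5 nM up to 3 µM, without and then with constant ligand. The buffer held 100 mM Tris-HCl pH 7.5, 80 mM KCl, 4 mM MgCl2, BSA, DTT, yeast tRNA and Tween-20. Apparent Kd values are medians of filtered per-cluster binding-curve fits to green signal normalised to red-channel RNA signal and control-cluster median Fmax.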

The mark [1] stands for this setting: designed as: ON switch for flavin mononucleotide, no ligand.
Setting [2] is: ligand present: flavin mononucleotide, designed as: ON switch for flavin mononucleotide.
Where [3] appears, read: designed as: OFF switch for flavin mononucleotide, no ligand.
Setting [4] is: ligand present: flavin mononucleotide, designed as: OFF switch for flavin mononucleotide.

For “ACAUGAGGAUCACCCAUGUAUACAUAGGAUAUUGGUGAUCAGGGAUGUUUUACAGGAUAUGUCUGCGAGAAGGAUGCAAGUACA”, the “apparent Kd” value was 352 nM under setting [1] and 151 nM under setting [2].

Regarding “AAUGAAACUUAGAAGGCCUACAUGAGGAUCACCCAUGUGGCUUUAAGUGUAGGAGGAUAUGAGGAUGCGGGUAGGAACCCACGC”, the “apparent Kd” value by setting is: under setting [3], 6.37 nM; under setting [4], 14.8 nM.

Regarding “UUGGACGUCGUAGGAUAUGUAGGAUAUUCCUACAUGAGGAUCACCCAUGUUGACAUGGAAGAAGGGCAGAAGGACGAUGUCCAU”, the “apparent Kd” value is, setting by setting: under setting [1], 548 nM; under setting [2], 8.38 nM.

In the case of “GGUUCUCAAAGAGAACCAUAACGAACAUGAGGAUCACCCAUGUAGGAUAUGCUACUCAAAGAGUAGCAGAAGGACAUGUGCCUU”, the “apparent Kd” value reads like this: under setting [3], 30.6 nM; under setting [4], 265 nM.

As to “UGGUACCAGGGAGGAUAUGGGAAGAUACAUGAGGAUCACCCAUGUUUAAGAAUGCCGAGAGGCAACUAGAAGGCCCUAGUACCU”, the “apparent Kd” value under setting [1] came out at 338 nM and the “apparent Kd” value under setting [2] came out at 19 nM.

In the case of “AGCAACAUGAGGAUCACCCAUGUUGGUUCGAAAACGGACUCACAGGAUAUGCAGCGUGAUCGCUCGCAGAAGGGUGCGUCCUCA”, the “apparent Kd” value is 51.2 nM under setting [1] and 38.7 nM under setting [2].

Take “GUUGUGUAUGUAGGAUAUGCGAAGCAAAGCUUCGCAGAAGGACAUGAGGAUCACCCAUGUAUUGCAGCCUGCAAACAGGCUGCU”: the “apparent Kd” value reads like this: under setting [3], 40.2 nM; under setting [4], 170 nM.

Take “GGACGUCACAUUAACAUGAGGAUCACCCAUGUCAAAAGACAUGAGGAUAUGGAUCCUAAUUGGAUCCAGAAGGCAUGGACGUCC”: the “apparent Kd” value by setting is: under setting [1], 664 nM; under setting [2], 33.4 nM.

As for “CAUCUAUUUAGAGGAUAUGGUGACGAAAAGCUACCAGAAGGCUAAGUACAUGAGGAUCACCCAUGUGCGUGGGCGCUUAGGGUC”, the “apparent Kd” value reads like this: under setting [3], 9.93 nM; under setting [4], 47.8 nM.

For the sequence “AAUUUACAGCUAGGAUAUACAUGAGGAUCACCCAUGUAACGAUCGGAUCUUAUGAUCGUGUCCGUGUAGAAGGAGCAAAUAAGA”, the “apparent Kd” value under setting [3] came to 6.97 nM and the “apparent Kd” value under setting [4] amounted to 7.4 nM.

With “UGGAUGUGGGUUCCACAUGAGGAUCACCCAUGUACCGAUGAGAGAAGGCGCGCUGGUUCCCAGGGCGAGGAUAUCUACAUUCAA”, the “apparent Kd” value is 5.63 nM under setting [3] and 14.2 nM under setting [4].

Regarding “CCACUGAUACCUUGGCCGCUACAUGAGGAUCACCCAUGUCGUGAGGAUAUCCCACCAUACUGUUAGGAGAAGGCGCGUAUGGGC”, the “apparent Kd” value by setting is: under setting [3], 11 nM; under setting [4], 17.2 nM.

As to “CUGAUGUGAGGAUAUCGGACUACGGCCAGGCCGCUAGCAUACGAGAAGGCACAUGAGGAUCACCCAUGUGAGAA”, the “apparent Kd” value under setting [3] came to 13.3 nM and the “apparent Kd” value under setting [4] was determined as 42.7 nM.

As to “CCUCCACAUGAGGAUCACCCAUGUCAGGAUAUCGUGUGUUUUUUUUCGGUCGCGCGUGCGAGAAGGGACGUCUU”, the “apparent Kd” value came out at 22.1 nM under setting [3] and 25 nM under setting [4].

For “CCAUCGUGUGUGAGGAUAUGCUGGUCCUUGGAUCAGCAGAAGGCACAUGAGGAUCACCCAUGUGAAUACGGUGG”, the “apparent Kd” value is, setting by setting: under setting [3], 18.6 nM; under setting [4], 29 nM.

For “GCUGUCGCAUGAGGAUAUGGUCAGCUUUGCUGACCAGAAGGCAUGUCAAUAGACAUGAGGAUCACCCAUGUGGUUAGGGCGGCU”, the “apparent Kd” value by setting is: under setting [1], 1030 nM; under setting [2], 93.5 nM.

As for “ACUAGGCGAGGAUAUACAUGCUUAACGCAGGAAAAGCUGCGACAUGAGGAUCACCCAUGUAGAAGGCGCAAAUA”, the “apparent Kd” value under setting [3] was found to be 15.7 nM and the “apparent Kd” value under setting [4] was 115 nM.

As for “UGGUAACAUGAGGAUCACCCAUGUCAGGAUAUCAGUAAGAAUAGAUUAGAUUAGAAUAUGAGAAGGGACUAUAU”, the “apparent Kd” value reads like this: under setting [3], 37.3 nM; under setting [4], 31.6 nM.

Regarding “UUUAUAUUCAGAGGAUAUUAAAGUAGUAUAAUAUAAGAAGGCUGUUUGUUUUGUAAAUUUAUUCUACAUGAGGAUCACCCAUGU”, the “apparent Kd” value amounted to 19.5 nM under setting [1] and 15.7 nM under setting [2].

In the case of “ACUGUUGAGUAGAAGGUACGAUAUUAGUUAUAGUAAGGAUAUACUAACAUGAGGAUCACCCAUGUAUAAAUGGAUAAAUAUUCU”, the “apparent Kd” value was determined as 9.91 nM under setting [1] and 11.5 nM under setting [2].

On to “CAUUUACAGGGAGGAUAUACAUGAGGAUCACCCAUGUCAUCAUACGAUAUUUCUUUUGUAUGAGUGUAGAAGGCCCAACUACCA”, for which the “apparent Kd” value runs as follows: under setting [3], 10.2 nM; under setting [4], 12 nM.

Turning to “UACGGACAUGAGGAUCACCCAUGUGAGGAUAUCGGUACCGAUAGCAUAAUCUACUCGGCGAGAAGGCACAGCGU”, the “apparent Kd” value is, setting by setting: under setting [3], 30.7 nM; under setting [4], 40.1 nM.

Consider “CCGGGCAUCGGCCCAUCUAGGCGAAGAAGGGACACGGCCAAGAUCUCACAUGAGGAUCACCCAUGUCAGGAUAUUUGGUUGGAU”, for which the “apparent Kd” value came out at 6.56 nM under setting [3] and 10.3 nM under setting [4].

Turning to “ACAUACAUUCGAGGAUAUCGGUGAUUAAUUUUACGAGAAGGCGAUAAAAGAUAUAAAAUUUUAGACAUGAGGAUCACCCAUGUA”, the “apparent Kd” value was 28.6 nM under setting [1] and 27.1 nM under setting [2].

Turning to “UUCCUACAUGAGGAUCACCCAUGUCAGGAUAUCUCCUCACCGCGAAUGGGCAGUGAAUAGAGAAGGGACAGGAA”, the “apparent Kd” value is, setting by setting: under setting [3], 11.9 nM; under setting [4], 15.9 nM.

With “CCACUCGGUGAGAAGGCGCCGGCGUCCGCGAGGCGAGGAUAUCACAUGAGGAUCACCCAUGUGGGCAUGAAGAUUGCCACUAGG”, the “apparent Kd” value is, setting by setting: under setting [3], 61.3 nM; under setting [4], 152 nM.

Regarding “UUUACAUGAGGAUCACCCAUGUUAAAAUAAUUAAUUAUAAGUGAGGAUAUAUAAAUUAUAAAAUUGUAGAAGGCACUGGGUAUU”, the “apparent Kd” value stood at 22 nM under setting [1] and 23.4 nM under setting [2].

For “AAAAGGUCAGGAUAUGCGAGCGGCAGGGAGGCAGGUCGGUGGCAGAAGGGACAUGAGGAUCACCCAUGUUAAAA”, the “apparent Kd” value under setting [3] stood at 35 nM and the “apparent Kd” value under setting [4] turned out to be 34.1 nM.

Consider “AGGUGACAUGAGGAUCACCCAUGUCAGGAUAUAUACACCGCCGGCGUGAAGCCGGCGGAUAGAAGGGACAAAAU”, for which the “apparent Kd” value was determined as 17.1 nM under setting [3] and 21.3 nM under setting [4].

With “GGUACUCAAAGAGUAUCAAUACGAACAUGAGGAUCACCCAUGUAGGAUAUGCUACUCAAAGAGUAGCAGAAGGACAUGUGCCUA”, the “apparent Kd” value amounted to 16.2 nM under setting [3] and 91.3 nM under setting [4].

“UAAUUACCGAUCGGUUUGACUUAGCAGGAUAUACAUGAGGAUCACCCAUGUCAAGGGCGUGCCCGGUAGAAGGGUUGGGUUCAA”: the “apparent Kd” value was determined as 35.1 nM under setting [3] and 54.9 nM under setting [4].

On to “GCACGGUAUGUAGGAUAUGCAUAGCAUUGCUAUGCAGAAGGACAUGAGGAUCACCCAUGUAUGUAUUCCAUAUAUUUCCCGUGC”, for which the “apparent Kd” value under setting [3] is 5.55 nM and the “apparent Kd” value under setting [4] was determined as 5.87 nM.

“CUCAUGUCAGGAUAUUAAGUCCGUAGCCUAUGGCUGCAACAUGAGAAGGGACAUGAGGAUCACCCAUGUCGGGA”: the “apparent Kd” value was found to be 47.5 nM under setting [3] and 76.8 nM under setting [4].

For “GUACGUGGACAGAAGGCGACAUGAGGAUCACCCAUGUUGGCUCGGGUACGAGCAAUCCGCGUGAUUGAGGAUAUGUCUGCGGGC”, the “apparent Kd” value by setting is: under setting [3], 6.25 nM; under setting [4], 9.93 nM.

As to “GCUGCUUAUGAGAAGGCGAUCAUGAAACAUGAUCGAGGAUAUCAUGUAAACAUGAGGAUCACCCAUGUAUGGGUAUUAUGCAGC”, the “apparent Kd” value amounted to 374 nM under setting [1] and 37.6 nM under setting [2].

Turning to “UUAAAUCAUGUAGGAUAUGCAUGGCGAAGCUACGCAGAAGGACAUGAGGAUCACCCAUGUUAUAGCGUCCGAAUAAGGAUGCAA”, the “apparent Kd” value by setting is: under setting [3], 90.7 nM; under setting [4], 199 nM.

For the sequence “AGAUUUGUACAUGAGGAUCACCCAUGUUAAUAGGUGUUUGUCAGAAGGCAUUAAGAGAGAAUUAAUGAGGAUAUGAAGUUACAU”, the “apparent Kd” value came to 42.3 nM under setting [1] and 21.7 nM under setting [2].

Regarding “CGGGUGGUCCUCCGGGAUUGGACACAGGAUAUCCGCGAGAACAUGAGGAUCACCCAUGUACAUGAGGAGAAGGGUGGACGAAGA”, the “apparent Kd” value is, setting by setting: under setting [1], 56.1 nM; under setting [2], 11.2 nM.

Take “CAGAAGUCAGGAUAUCCUGCUCGUCACUUGCGUGAUGAGUAGGAGAAGGGACAUGAGGAUCACCCAUGUAAAGG”: the “apparent Kd” value runs as follows: under setting [3], 144 nM; under setting [4], 411 nM.

“AGUCAUUUACAGAAGGGUAGUUGGGUUAUACAUGAGGAUCACCCAUGUUUUACAGGAUAUGUGUUUUGUUACUAUUAAAGUUCA”: the “apparent Kd” value by setting is: under setting [3], 65.7 nM; under setting [4], 120 nM.

Regarding “AACAGUACAGGAUAUACAUGAGGAUCACCCAUGUGAAGAUUAAGUGGUGUACCACUAAGUAGAAGGGUACUGGA”, the “apparent Kd” value amounted to 28.8 nM under setting [3] and 126 nM under setting [4].

As for “GGAGCGGAAGGAUAUGCUGCGGGAUUGCAUGGAAAGAAAAUACAUGAGGAUCACCCAUGUAGAAGGUCCGUGAA”, the “apparent Kd” value runs as follows: under setting [3], 28.2 nM; under setting [4], 70.1 nM.

With “UAUGUUUUAGGAUAUUGUACUGCUGACAUGAGGAUCACCCAUGUAUGCUAACUCGGUUGUCGAGAAGGAGAAUAUG”, the “apparent Kd” value by setting is: under setting [3], 59.4 nM; under setting [4], 44.2 nM.

Turning to “UAUUAACAUGUAGGAUAUCUGCACGAUUAGUGCAGAGAAGGACAUGAGGAUCACCCAUGUAGAUCAUAAUAAUUUAAUUUAAUU”, the “apparent Kd” value is, setting by setting: under setting [3], 133 nM; under setting [4], 422 nM.

Consider “GGAUAGGACAGAGGAUAUACGUGCUAGAGAUACUAGCUAAUAAUCCUUACAUGAGGAUCACCCAUGUAGAAGGCUGUCCUAUCG”, for which the “apparent Kd” value was 20 nM under setting [3] and 45.1 nM under setting [4].

For the sequence “UGGUACUACGGAGGAUAUCAUGUAGAUACAUGAGGAUCACCCAUGUCGAUGGAGACAUCGGAGAUUGAGAAGGCCGUAGUACCU”, the “apparent Kd” value was determined as 610 nM under setting [1] and 29.4 nM under setting [2].

As to “GGAGCACACAUUAACAUGAGGAUCACCCAUGUCUAAAGACAUGAGGAUAUGGAUCCGAAAAGGAUCCAGAAGGCAUGGUGCUCC”, the “apparent Kd” value is, setting by setting: under setting [1], 207 nM; under setting [2], 11.7 nM.

On to “UUGGACGUCGUAGGAUAUGUAGGAUAUUCCGACAUGAGGAUCACCCAUGUUGACAUGGAAGAAGGACAGAAGGACGAUGUCCAU”, for which the “apparent Kd” value under setting [1] worked out at 4.14 nM and the “apparent Kd” value under setting [2] is 3.48 nM.
